Measurements from ChEMBL document CHEMBL5058577, “EUbOPEN Chemogenomics Library 2 (Multiplex)” (2022).

Test system: HEK-293T
Assay: Multiplex assay against HEK293T
Format: toxicity, cell-based
Conditions: human
Summary of the method: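 On a CQ1 microscope at 37°C and 5% CO2, live cells were imaged after compound addition. They had been stained at seeding with Hoechst33342, BioTracker Green Microtubule Cytoskeleton Dye, MitoTracker Red and Annexin V Alexa Fluor 680. CellPathfinder machine-learning gating assigned cells to Hoechst high-intensity objects or normal cells, normal cells to healthy, pyknosed or fragmented nuclei, and pyknosed cells to mitotic or apoptotic. Tubulin, mitochondrial-mass and membrane-permeability phenotypes are per cents of healthy-nucleus cells.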

[1] = 12 h, 1 µM, compound concentration 1 uM, replicate 1
[2] = 12 h, 1 µM, compound concentration 1 uM, replicate 2
[3] = 12 h, 10 µM, compound concentration 10 uM, replicate 1
[4] = 12 h, 10 µM, compound concentration 10 uM, replicate 2
[5] = 24 h, 1 µM, compound concentration 1 uM, replicate 1
[6] = 24 h, 1 µM, compound concentration 1 uM, replicate 2
[7] = 24 h, 10 µM, compound concentration 10 uM, replicate 1
[8] = 24 h, 10 µM, compound concentration 10 uM, replicate 2
[9] = 48 h, 1 µM, compound concentration 1 uM, replicate 1
[10] = 48 h, 1 µM, compound concentration 1 uM, replicate 2
[11] = 48 h, 10 µM, compound concentration 10 uM, replicate 1
[12] = 48 h, 10 µM, compound concentration 10 uM, replicate 2

CN1CCN2c3ncccc3Cc3ccccc3C2C1 (stereo unspecified) [MIRTAZAPINE]
Population Apoptotic (%) [1]: 58% | Population Fragmented Nuclei (%) [1]: 4% | Population Healthy Nuclei (%) [1]: 88% | Population Hoechst High Intensity Objects (%) [1]: 5% | Population Membrane Permeable-Phenotype (%) [1]: 0% | Population Mitochondria Different-Phenotype (%) [1]: 41% | Population Mitotic Cells (%) [1]: 41% | Population Normal (%) [1]: 94% | Population Pyknosed Nuclei (%) [1]: 7% | Population Tubulin-Different-Phenotype (%) [1]: 22% | Total Cell Count [1]: 402 | Population Apoptotic (%) [2]: 51% | Population Fragmented Nuclei (%) [2]: 3% | Population Healthy Nuclei (%) [2]: 79% | Population Hoechst High Intensity Objects (%) [2]: 7% | Population Mitochondria Different-Phenotype (%) [2]: 68% | Population Mitotic Cells (%) [2]: 48% | Population Normal (%) [2]: 92% | Population Pyknosed Nuclei (%) [2]: 17% | Population Tubulin-Different-Phenotype (%) [2]: 21% | Total Cell Count [2]: 329 | Population Apoptotic (%) [3]: 45% | Population Fragmented Nuclei (%) [3]: 9% | Population Healthy Nuclei (%) [3]: 75% | Population Hoechst High Intensity Objects (%) [3]: 6% | Population Membrane Permeable-Phenotype (%) [3]: 0% | Population Mitochondria Different-Phenotype (%) [3]: 49% | Population Mitotic Cells (%) [3]: 54% | Population Normal (%) [3]: 93% | Population Pyknosed Nuclei (%) [3]: 15% | Population Tubulin-Different-Phenotype (%) [3]: 43% | Total Cell Count [3]: 228 | Population Apoptotic (%) [4]: 47% | Population Fragmented Nuclei (%) [4]: 5% | Population Healthy Nuclei (%) [4]: 79% | Population Membrane Permeable-Phenotype (%) [4]: 1% | Population Mitochondria Different-Phenotype (%) [4]: 64% | Population Mitotic Cells (%) [4]: 52% | Population Tubulin-Different-Phenotype (%) [4]: 36% | Total Cell Count [4]: 240 | Population Apoptotic (%) [5]: 33% | Population Fragmented Nuclei (%) [5]: 9% | Population Healthy Nuclei (%) [5]: 80% | Population Hoechst High Intensity Objects (%) [5]: 3% | Population Membrane Permeable-Phenotype (%) [5]: 0% | Population Mitochondria Different-Phenotype (%) [5]: 35% | Population Mitotic Cells (%) [5]: 66% | Population Normal (%) [5]: 97% | Population Pyknosed Nuclei (%) [5]: 10% | Population Tubulin-Different-Phenotype (%) [5]: 18% | Total Cell Count [5]: 601 | Population Apoptotic (%) [6]: 42% | Population Fragmented Nuclei (%) [6]: 6% | Population Healthy Nuclei (%) [6]: 79% | Population Hoechst High Intensity Objects (%) [6]: 6% | Population Mitochondria Different-Phenotype (%) [6]: 47% | Population Mitotic Cells (%) [6]: 57% | Population Normal (%) [6]: 93% | Population Pyknosed Nuclei (%) [6]: 14% | Population Tubulin-Different-Phenotype (%) [6]: 17% | Total Cell Count [6]: 373 | Population Apoptotic (%) [7]: 44% | Population Fragmented Nuclei (%) [7]: 9% | Population Healthy Nuclei (%) [7]: 78% | Population Hoechst High Intensity Objects (%) [7]: 3% | Population Membrane Permeable-Phenotype (%) [7]: 0% | Population Mitochondria Different-Phenotype (%) [7]: 40% | Population Mitotic Cells (%) [7]: 55% | Population Normal (%) [7]: 96% | Population Pyknosed Nuclei (%) [7]: 12% | Population Tubulin-Different-Phenotype (%) [7]: 28% | Total Cell Count [7]: 274 | Population Apoptotic (%) [8]: 32% | Population Fragmented Nuclei (%) [8]: 5% | Population Healthy Nuclei (%) [8]: 80% | Population Hoechst High Intensity Objects (%) [8]: 5% | Population Mitochondria Different-Phenotype (%) [8]: 44% | Population Mitotic Cells (%) [8]: 67% | Population Normal (%) [8]: 94% | Population Pyknosed Nuclei (%) [8]: 13% | Population Tubulin-Different-Phenotype (%) [8]: 18% | Total Cell Count [8]: 314 | Population Apoptotic (%) [9]: 23% | Population Fragmented Nuclei (%) [9]: 11% | Population Healthy Nuclei (%) [9]: 82% | Population Hoechst High Intensity Objects (%) [9]: 2% | Population Membrane Permeable-Phenotype (%) [9]: 1% | Population Mitochondria Different-Phenotype (%) [9]: 19% | Population Mitotic Cells (%) [9]: 76% | Population Normal (%) [9]: 97% | Population Pyknosed Nuclei (%) [9]: 6% | Population Tubulin-Different-Phenotype (%) [9]: 13% | Total Cell Count [9]: 885 | Population Apoptotic (%) [10]: 44% | Population Fragmented Nuclei (%) [10]: 13% | Population Healthy Nuclei (%) [10]: 80% | Population Hoechst High Intensity Objects (%) [10]: 3% | Population Membrane Permeable-Phenotype (%) [10]: 0% | Population Mitochondria Different-Phenotype (%) [10]: 21% | Population Mitotic Cells (%) [10]: 55% | Population Normal (%) [10]: 96% | Population Tubulin-Different-Phenotype (%) [10]: 9% | Total Cell Count [10]: 562 | Population Apoptotic (%) [11]: 31% | Population Fragmented Nuclei (%) [11]: 14% | Population Healthy Nuclei (%) [11]: 74% | Population Hoechst High Intensity Objects (%) [11]: 2% | Population Membrane Permeable-Phenotype (%) [11]: 0% | Population Mitochondria Different-Phenotype (%) [11]: 36% | Population Mitotic Cells (%) [11]: 68% | Population Normal (%) [11]: 97% | Population Pyknosed Nuclei (%) [11]: 10% | Population Tubulin-Different-Phenotype (%) [11]: 20% | Total Cell Count [11]: 390 | Population Apoptotic (%) [12]: 30% | Population Fragmented Nuclei (%) [12]: 11% | Population Healthy Nuclei (%) [12]: 81% | Population Hoechst High Intensity Objects (%) [12]: 3% | Population Mitochondria Different-Phenotype (%) [12]: 30% | Population Mitotic Cells (%) [12]: 69% | Population Normal (%) [12]: 96% | Population Pyknosed Nuclei (%) [12]: 7% | Population Tubulin-Different-Phenotype (%) [12]: 12% | Total Cell Count [12]: 521

CCNC1(C(N)=O)CCN(c2ncnc3c2nc(-c2ccccc2Cl)n3-c2ccc(Cl)cc2)CC1 [OTENABANT]
Population Apoptotic (%) [1]: 51% | Population Fragmented Nuclei (%) [1]: 8% | Population Healthy Nuclei (%) [1]: 80% | Population Hoechst High Intensity Objects (%) [1]: 10% | Population Membrane Permeable-Phenotype (%) [1]: 0% | Population Mitochondria Different-Phenotype (%) [1]: 48% | Population Mitotic Cells (%) [1]: 48% | Population Normal (%) [1]: 89% | Population Pyknosed Nuclei (%) [1]: 10% | Population Tubulin-Different-Phenotype (%) [1]: 52% | Total Cell Count [1]: 401 | Population Apoptotic (%) [2]: 58% | Population Healthy Nuclei (%) [2]: 76% | Population Hoechst High Intensity Objects (%) [2]: 6% | Population Mitochondria Different-Phenotype (%) [2]: 66% | Population Mitotic Cells (%) [2]: 41% | Population Normal (%) [2]: 93% | Population Pyknosed Nuclei (%) [2]: 15% | Population Tubulin-Different-Phenotype (%) [2]: 44% | Total Cell Count [2]: 333 | Population Apoptotic (%) [3]: 46% | Population Fragmented Nuclei (%) [3]: 3% | Population Healthy Nuclei (%) [3]: 74% | Population Hoechst High Intensity Objects (%) [3]: 16% | Population Membrane Permeable-Phenotype (%) [3]: 0% | Population Mitochondria Different-Phenotype (%) [3]: 82% | Population Mitotic Cells (%) [3]: 53% | Population Normal (%) [3]: 83% | Population Pyknosed Nuclei (%) [3]: 22% | Population Tubulin-Different-Phenotype (%) [3]: 50% | Total Cell Count [3]: 381 | Population Apoptotic (%) [4]: 63% | Population Fragmented Nuclei (%) [4]: 4% | Population Healthy Nuclei (%) [4]: 67% | Population Hoechst High Intensity Objects (%) [4]: 9% | Population Mitochondria Different-Phenotype (%) [4]: 96% | Population Mitotic Cells (%) [4]: 36% | Population Normal (%) [4]: 90% | Population Pyknosed Nuclei (%) [4]: 27% | Population Tubulin-Different-Phenotype (%) [4]: 43% | Total Cell Count [4]: 251 | Population Apoptotic (%) [5]: 49% | Population Fragmented Nuclei (%) [5]: 8% | Population Healthy Nuclei (%) [5]: 80% | Population Hoechst High Intensity Objects (%) [5]: 5% | Population Membrane Permeable-Phenotype (%) [5]: 0% | Population Mitochondria Different-Phenotype (%) [5]: 43% | Population Mitotic Cells (%) [5]: 50% | Population Normal (%) [5]: 94% | Population Pyknosed Nuclei (%) [5]: 11% | Population Tubulin-Different-Phenotype (%) [5]: 44% | Total Cell Count [5]: 474 | Population Apoptotic (%) [6]: 40% | Population Fragmented Nuclei (%) [6]: 12% | Population Healthy Nuclei (%) [6]: 75% | Population Mitochondria Different-Phenotype (%) [6]: 47% | Population Mitotic Cells (%) [6]: 59% | Population Tubulin-Different-Phenotype (%) [6]: 41% | Total Cell Count [6]: 442 | Population Apoptotic (%) [7]: 40% | Population Fragmented Nuclei (%) [7]: 8% | Population Healthy Nuclei (%) [7]: 71% | Population Hoechst High Intensity Objects (%) [7]: 17% | Population Membrane Permeable-Phenotype (%) [7]: 1% | Population Mitochondria Different-Phenotype (%) [7]: 79% | Population Mitotic Cells (%) [7]: 59% | Population Normal (%) [7]: 82% | Population Pyknosed Nuclei (%) [7]: 19% | Population Tubulin-Different-Phenotype (%) [7]: 56% | Total Cell Count [7]: 452 | Population Apoptotic (%) [8]: 64% | Population Fragmented Nuclei (%) [8]: 6% | Population Healthy Nuclei (%) [8]: 77% | Population Hoechst High Intensity Objects (%) [8]: 13% | Population Membrane Permeable-Phenotype (%) [8]: 0% | Population Mitochondria Different-Phenotype (%) [8]: 95% | Population Mitotic Cells (%) [8]: 35% | Population Normal (%) [8]: 86% | Population Pyknosed Nuclei (%) [8]: 15% | Population Tubulin-Different-Phenotype (%) [8]: 53% | Total Cell Count [8]: 283 | Population Apoptotic (%) [9]: 34% | Population Fragmented Nuclei (%) [9]: 12% | Population Healthy Nuclei (%) [9]: 78% | Population Hoechst High Intensity Objects (%) [9]: 4% | Population Membrane Permeable-Phenotype (%) [9]: 1% | Population Mitochondria Different-Phenotype (%) [9]: 29% | Population Mitotic Cells (%) [9]: 65% | Population Normal (%) [9]: 95% | Population Pyknosed Nuclei (%) [9]: 9% | Population Tubulin-Different-Phenotype (%) [9]: 30% | Total Cell Count [9]: 766 | Population Apoptotic (%) [10]: 32% | Population Fragmented Nuclei (%) [10]: 8% | Population Healthy Nuclei (%) [10]: 82% | Population Membrane Permeable-Phenotype (%) [10]: 0% | Population Mitochondria Different-Phenotype (%) [10]: 30% | Population Mitotic Cells (%) [10]: 68% | Population Pyknosed Nuclei (%) [10]: 8% | Total Cell Count [10]: 604 | Population Apoptotic (%) [11]: 52% | Population Fragmented Nuclei (%) [11]: 13% | Population Healthy Nuclei (%) [11]: 71% | Population Hoechst High Intensity Objects (%) [11]: 16% | Population Membrane Permeable-Phenotype (%) [11]: 2% | Population Mitochondria Different-Phenotype (%) [11]: 78% | Population Mitotic Cells (%) [11]: 47% | Population Normal (%) [11]: 83% | Population Pyknosed Nuclei (%) [11]: 15% | Population Tubulin-Different-Phenotype (%) [11]: 66% | Total Cell Count [11]: 560 | Population Apoptotic (%) [12]: 70% | Population Fragmented Nuclei (%) [12]: 10% | Population Healthy Nuclei (%) [12]: 77% | Population Hoechst High Intensity Objects (%) [12]: 14% | Population Membrane Permeable-Phenotype (%) [12]: 0% | Population Mitochondria Different-Phenotype (%) [12]: 89% | Population Mitotic Cells (%) [12]: 29% | Population Normal (%) [12]: 85% | Population Pyknosed Nuclei (%) [12]: 12% | Population Tubulin-Different-Phenotype (%) [12]: 57% | Total Cell Count [12]: 325
